Series [1] concerns HEC1A endometrial cancer cells. As to the kind of experiment: Thiol rescue experiment. The format is cell-based, human. Conditions: for rescue of cytotoxicity by NAC and GSH pre-treatment: HEC1A, NAC or GSH 2 mM for 40 min; for pIC50: Homo sapiens, HEC-1-A; for ΔIC50 (+GSH): IC50 with GSH minus IC50 of compound alone; for ΔIC50 (+NAC): IC50 with NAC minus IC50 of compound alone. In outline:
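HEC1A cells were seeded on day 1 (5000/well). On day 2 they were pre-treated 40 min with NAC or GSH, 2 mM in medium neutralised to pH 7.4. Test compound was then added (final 160–1.25 μM serial dilutions, triplicate, equal DMSO), with 48 h incubation. The MTT readout (3 h, absorbance 590/620 nm) followed. IC50 was compared with cells given no thiol.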

For series [2] the following is noted: 10 mg kg−1 via oral gavage in C57BL/6 mice; cited from earlier work.
Series [3] concerns CALU-1 (lung squamous cell carcinoma). As to the kind of experiment: MTT cytotoxicity assay, CALU-1. The format is cell-based. Conditions: Homo sapiens, Calu-1, read-out: Mean IC50 CALU-1. In outline:
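Uses the HEC1A MTT protocol: test compound in DMSO, diluted to final 160 down to 1.25 μM in two-fold steps, in triplicate, with equal DMSO in controls. […] CALU-1 was cultured in MEM in place of DMEM. […]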

In series [4] the test system is noncancerous human endometrial stromal (MAD11) cells. As to the kind of experiment: MTT cytotoxicity assay, MAD11. Format: cell-based. Conditions: MAD11, 48 h, read-out: MAD11 IC50. In outline:
(§1)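 HEC1A (5000/well) and MAD11 (2500/well) cells were seeded and held overnight at 37 °C. Test compound was reconstituted in DMSO and serially diluted in medium to final 160, 80, 40, 20, 10, 5, 2.5 and 1.25 μM, in triplicate, with matched DMSO in all wells. After 48 h, MTT was added for 3 h, formazan solubilised (4 mM HCl, 0.1% NP-40, isopropanol) and absorbance read at 590/620 nm. IC50 was taken against vehicle controls; selectivity = MAD11 IC50 / HEC1A IC50.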
(In general: Tetrazolium assays rely on reduction of a dye to a coloured formazan, in cell work by metabolically active cells.)

In series [5] the test system is HEC1A cancer cells. In words: Oxygen consumption rate assay. The format is cell-based, human. Conditions: over 120 minutes, compared to vehicle (DMSO) control, 21 at 20 μM. In outline: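 Seahorse XF96 OCR assay. HEC1A cells (15 000/well) adhered 24 h in DMEM, 10% FBS, penicillin/streptomycin at 37 °C, 5% CO₂. Medium was then swapped for unbuffered phenol-red-free DMEM (25 mM glucose, 4 mM glutamine, 1 mM pyruvate, pH 7.4), with 40 min degassing at 37 °C without CO₂. Three baseline reads preceded compound injection; 11 cycles (3 min wait, 3 min mix, 2 min measure) followed. OCR was normalised to the third baseline reading; DMSO served as vehicle control.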

Series [6] concerns human endometrial cancer (HEC1A) cells. As to the kind of experiment: MTT cytotoxicity assay, HEC1A. Format: cell-based. Conditions: for pIC50: Homo sapiens, HEC-1-A, 48 h, read-out: HEC1A IC50, MTT cell viability, 48 h, n = 3 biological repeats; for Selectivity ratio: IC50 MAD11 divided by IC50 HEC1A. In outline: as §1
Series [7] in a line: Pharmacokinetic profiling in vivo. On the set-up: species or system C57BL/6 mice.

pIC50: −log10 of the molar value. Values joined by “and” are separate entries in the source; they are usually repeats but may differ in a detail not shown here. Equal entries are not always repeated. “Also recorded” adds a separate entry of the source. Where two headings read alike, the source gives them in different places.

For orientation: pIC50 means the negative decadic logarithm of the IC50, by convention in mol/L. As usually defined, the half-life is the time in which the quantity being followed falls by half.

`O=C1C(Cl)=C(NCCN2CCOCC2)C(=O)c2ccccc21` [BH10, 2-chloro-3-[(2-morpholin-4-ylethyl)amino]naphthalene-1,4-dione, reference compound]: in series [1], the “rescue of cytotoxicity by NAC and GSH pre-treatment” value is “rescued”. The pIC50 is less than 4.10 in series [1] (read-out: +GSH IC50 ± SEM); 4.24 in series [1] (read-out: +NAC IC50); 4.78 in series [3]; 4.59 in series [4]; 4.99 in series [6]. In addition, in series [1], the “ΔIC50 (+GSH)” value is “>+69.78 μM”. Also, the “ΔIC50 (+NAC)” value in series [1] is “+47.78 μM”. Moreover, the half-life in series [2] is reported as 21.6 min. For the same compound, the “maximum OCR increase” value in series [5] is reported as “up to 200%”. Moreover, the Selectivity ratio in series [6] came out at 2.51.
`Cc1nc2c(n1CCCN1CCCCC1)C(=O)c1ccccc1C2=O` [Compound 44, 2-Methyl-1-(3-(piperidin-1-yl)propyl)-1H-naphtho[2,3-d]imidazole-4,9-dione]: in series [1], the “rescue of cytotoxicity by NAC and GSH pre-treatment” value is listed as “did not rescue; also recorded: unaffected”. The pIC50 is 5.13 in series [1] (read-out: +GSH IC50 ± SEM); 5.17 in series [1] (read-out: +NAC IC50); 5.19 in series [1] (read-out: Alone IC50); 4.81 in series [3]; 4.64 in series [4]; 5.19 in series [6]. The “ΔIC50 (+GSH)” value in series [1] is given as “+1.00 μM”. In series [1], the “ΔIC50 (+NAC)” value is recorded as “+0.40 μM”. For the same compound, in series [7] (C57BL/6, mouse, plasma, po, 20 mg/kg), the half-life amounted to 26.8 min. For the same compound, the “half-life longer than BH10” value in series [7] (oral administration, versus BH10 t1/2 = 21.6 min) is given as 5.2 min. Also, the “maximum OCR increase” value in series [5] was found to be 130%. In addition, in series [6], the Selectivity ratio was 3.6 and 3.59.

Source of the values: paper PMC11986672 (RSC Medicinal Chemistry, 2025).
